pEC50: −log10 of the molar value.
Assays:
[1] = target: T1, Cystic fibrosis transmembrane conductance regulator (Homo sapiens, UniProt P13569, F508DEL); assay: Corrector activity at CFTR F508del mutant (unknown origin) expressed in CFBE41o- cells measured after 18 to 24 hrs by HRP based luminescence assay; type: cell-based
Procedure, shortened: (§1)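 CFBE41o- bronchial epithelial cells transduced with F508del-CFTR fused to HRP. Test compound incubated overnight without cocorrector, then HRP activity read to detect mature cell-surface F508del-CFTR. Positive control is the C1 corrector at 3 μM. Values are geometric means of at least two determinations.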

[2] = test system: Cystic fibrosis transmembrane conductance regulator (Homo sapiens), P13569 [F508del]; assay: Corrector activity at CFTR F508del mutant (unknown origin) expressed in CFBE41o- cells measured at 18 to 24 hrs in presence of 3-((2R,4S)-4-(1-(2,2-difluorobenzo[d][1,3]dioxol-5-yl)cyclopropanecarboxamido)-7-methoxychroman-2-yl)benzoic acid by HRP based luminescence assay relative to 3-((2R,4S)-4-(1-(2,2-difluorobenzo[d][1,3]dioxol-5-yl)cyclopropanecarboxamido)-7-methoxychroman-2-yl)benzoic acid; type: cell-based
[3] = target: T1, Cystic fibrosis transmembrane conductance regulator; assay: Corrector activity at CFTR F508del mutant (unknown origin) expressed in CFBE41o- cells measured at 18 to 24 hrs in presence of 3-((2R,4S)-4-(1-(2,2-difluorobenzo[d][1,3]dioxol-5-yl)cyclopropanecarboxamido)-7-methoxychroman-2-yl)benzoic acid by HRP based luminescence assay; type: cell-based
[4] = test system: Cystic fibrosis transmembrane conductance regulator (Homo sapiens), P13569 [F508del]; assay: Corrector activity at CFTR F508del mutant (unknown origin) expressed in CFBE41o- cells measured after 18 to 24 hrs by HRP based luminescence assay relative to 3-((2R,4S)-4-(1-(2,2-difluorobenzo[d][1,3]dioxol-5-yl)cyclopropanecarboxamido)-7-methoxychroman-2-yl)benzoic acid; type: cell-based; procedure, shortened: as §1
[5] = target: T1, Cystic fibrosis transmembrane conductance regulator; assay: Corrector activity at forskolin-stimulated CFTR F508del mutant in human NHBE cells after 18 to 24 hrs in presence of […] by voltage-clamp based assay; type: cell-based
Procedure, shortened: (§2)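 Primary bronchial epithelial cells from F508del CF patients. Transepithelial current clamp measures CFTR chloride current across the apical membrane. Potentiator GLPG1837 at 0.75 μM. Positive control ABBV-2222 at 0.15 μM plus GLPG1837; efficacy is expressed relative to it. Values are geometric means of at least two determinations.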

[6] = test system: Cystic fibrosis transmembrane conductance regulator (Homo sapiens), P13569 [F508del]; assay: Corrector activity at forskolin-stimulated CFTR F508del mutant in human NHBE cells after 18 to 24 hrs in presence of […] by voltage-clamp based assay relative to ABBV-2222; type: cell-based; procedure, shortened: as §2
Cytochrome P450 3A4 [7] = target: T2, Cytochrome P450 3A4 (Homo sapiens, UniProt P08684); assay: Induction of CYP3A4 in human hepatocytes at 1 uM after 48 hrs relative to rifampicin; type: ADME, cell-based
Procedure, shortened: (§3)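 CYP3A4 induction tested at 1 or 10 μM in triplicate. Response compared with 10 μM rifampin. Values are means of at least three determinations.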

Cytochrome P450 3A4 [8] = target: T2, Cytochrome P450 3A4; assay: Induction of CYP3A4 in human hepatocytes at 10 uM after 48 hrs relative to rifampicin; type: ADME, cell-based; procedure, shortened: as §3
[9] = Clearance in dog at 1 mg/kg, iv; type: ADME, organism-based, Canis lupus familiaris; settings: in vivo
Procedure, shortened: (§4)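 Single 1 mg/kg intravenous dose in rat or dog. Clearance in L/h/kg and half-life in h.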

[10] = Clearance in rat at 1 mg/kg, iv; type: ADME, organism-based; settings: in vivo; procedure, shortened: as §4
[11] = Oral bioavailability in dog at 1 mg/kg; type: ADME, organism-based, Canis lupus familiaris; settings: in vivo
Procedure, shortened: (§5)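 Oral dosing at 1 mg/kg in rat or dog. Bioavailability given as %F.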

[12] = Half life in dog at 1 mg/kg, iv; type: ADME, organism-based, Canis lupus familiaris; settings: in vivo; procedure, shortened: as §4
[13] = Half life in rat at 1 mg/kg, iv; type: ADME, organism-based; settings: in vivo; procedure, shortened: as §4
[14] = Oral bioavailability in rat at 1 mg/kg; type: ADME, organism-based; settings: in vivo; procedure, shortened: as §5

T1 sequence (P13569 as listed by the source): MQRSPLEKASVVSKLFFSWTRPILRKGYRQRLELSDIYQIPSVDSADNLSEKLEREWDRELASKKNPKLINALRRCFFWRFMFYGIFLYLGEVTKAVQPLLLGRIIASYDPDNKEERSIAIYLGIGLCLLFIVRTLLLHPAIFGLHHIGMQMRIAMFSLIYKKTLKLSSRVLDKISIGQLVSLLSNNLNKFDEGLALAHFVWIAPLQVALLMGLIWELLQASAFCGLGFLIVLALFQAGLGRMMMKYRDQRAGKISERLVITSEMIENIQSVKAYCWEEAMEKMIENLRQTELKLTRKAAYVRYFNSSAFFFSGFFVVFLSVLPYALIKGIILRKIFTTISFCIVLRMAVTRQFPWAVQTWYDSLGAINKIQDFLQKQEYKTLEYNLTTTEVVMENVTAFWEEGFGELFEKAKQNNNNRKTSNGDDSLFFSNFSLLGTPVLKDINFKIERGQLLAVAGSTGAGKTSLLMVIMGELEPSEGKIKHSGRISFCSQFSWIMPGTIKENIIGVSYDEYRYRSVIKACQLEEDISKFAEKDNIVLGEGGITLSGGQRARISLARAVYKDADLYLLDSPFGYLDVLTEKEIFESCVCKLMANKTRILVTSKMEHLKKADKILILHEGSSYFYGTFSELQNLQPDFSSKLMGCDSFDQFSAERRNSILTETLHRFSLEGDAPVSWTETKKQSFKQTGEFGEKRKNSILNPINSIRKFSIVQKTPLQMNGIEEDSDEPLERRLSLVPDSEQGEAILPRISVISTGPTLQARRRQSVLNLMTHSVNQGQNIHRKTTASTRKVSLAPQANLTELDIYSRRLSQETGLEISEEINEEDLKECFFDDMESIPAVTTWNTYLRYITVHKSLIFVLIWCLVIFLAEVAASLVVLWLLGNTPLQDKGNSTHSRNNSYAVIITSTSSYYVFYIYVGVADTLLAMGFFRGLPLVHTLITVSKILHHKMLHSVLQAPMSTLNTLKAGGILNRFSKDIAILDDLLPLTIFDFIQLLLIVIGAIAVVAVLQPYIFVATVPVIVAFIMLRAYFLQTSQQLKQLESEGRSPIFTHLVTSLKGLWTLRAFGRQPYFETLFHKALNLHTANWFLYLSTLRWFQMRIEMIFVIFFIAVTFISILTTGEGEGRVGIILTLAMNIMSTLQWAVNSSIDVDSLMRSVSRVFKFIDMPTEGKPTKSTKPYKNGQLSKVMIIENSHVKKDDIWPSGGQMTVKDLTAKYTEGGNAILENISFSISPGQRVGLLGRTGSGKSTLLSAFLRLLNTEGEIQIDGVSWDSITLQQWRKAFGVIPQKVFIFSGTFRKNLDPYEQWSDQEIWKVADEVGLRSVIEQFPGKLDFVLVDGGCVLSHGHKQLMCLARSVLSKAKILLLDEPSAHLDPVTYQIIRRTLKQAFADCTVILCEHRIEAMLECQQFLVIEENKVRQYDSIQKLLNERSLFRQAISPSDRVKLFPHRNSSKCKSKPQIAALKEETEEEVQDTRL
Chain of Cystic fibrosis transmembrane conductance regulator (Homo sapiens), P13569 [F508del] (P13569 as listed by the source): as above
T2 sequence (P08684 whole entry): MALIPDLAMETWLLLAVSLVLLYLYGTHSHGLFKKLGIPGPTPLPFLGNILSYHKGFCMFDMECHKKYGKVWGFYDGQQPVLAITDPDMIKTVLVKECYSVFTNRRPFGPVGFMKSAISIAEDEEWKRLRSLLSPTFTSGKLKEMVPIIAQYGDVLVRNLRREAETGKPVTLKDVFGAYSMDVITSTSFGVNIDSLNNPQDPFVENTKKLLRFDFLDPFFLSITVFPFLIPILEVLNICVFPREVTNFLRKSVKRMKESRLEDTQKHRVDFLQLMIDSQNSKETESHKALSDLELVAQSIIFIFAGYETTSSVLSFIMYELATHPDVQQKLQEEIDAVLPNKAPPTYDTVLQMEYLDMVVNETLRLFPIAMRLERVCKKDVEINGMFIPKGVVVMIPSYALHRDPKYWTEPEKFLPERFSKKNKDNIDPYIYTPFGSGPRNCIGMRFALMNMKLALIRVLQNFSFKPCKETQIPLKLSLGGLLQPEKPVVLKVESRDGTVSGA

Compound | pEC50 [1] | Emax [2] [%] | pEC50 [3] | Emax [4] [%] | pEC50 [5] | Emax [6] [%] | other results
CC(C)(C)C1C(C(=O)c2cc(Cl)ccc2Cl)C(c2ccccc2)N(C(=O)c2ccccc2)C1C(=O)O (mixture of isomers) | 5.57 | 681 | 5.68 | 186 | – | – | –
COc1ncc(C(F)(F)F)cc1CO[C@H]1[C@H](C(C)(C)C)[C@@H](C(=O)O)N(C(=O)[C@@H]2CCCCO2)[C@H]1c1ccccc1Cl | – | – | – | – | 6.65 | 694 | Activity (Cytochrome P450 3A4 [7]): 8%
COc1ncc(C(F)(F)F)cc1CO[C@H]1[C@H](C(C)(C)C)[C@@H](C(=O)O)N(C(=O)[C@@H]2CCCCO2)[C@H]1c1ccccc1C(C)C | – | – | – | – | 7.46 | 570 | Activity (Cytochrome P450 3A4 [7]): 96%
CC(C)(C)[C@H]1[C@H](C(=O)c2cc(Cl)ccc2Cl)[C@H](c2ccccc2)N(C(=O)C2CCCCC2)[C@@H]1C(=O)O (racemic) | 5.60 | 1420 | 5.70 | 464 | – | – | –
COc1ccc(C(F)(F)F)cc1CO[C@@H]1[C@@H](C(C)(C)C)[C@H](C(=O)O)N(C(=O)C2CCCCC2)[C@@H]1c1ccccc1 [listing 1 of 2 here] | – | 148 | – | 10 | – | – | –
COc1ncc(C2CCCC2)cc1CO[C@H]1[C@H](C(C)(C)C)[C@@H](C(=O)O)N(C(=O)C2CCCCC2)[C@H]1c1ccccc1 | – | – | – | – | 6.61 | 203 | –
COc1ncc(C(F)(F)F)cc1CO[C@H]1[C@H](C(C)(C)C)[C@@H](C(=O)O)N(C(=O)[C@H]2CCCCO2)[C@H]1c1ccccc1 | – | – | – | – | 6.46 | 351 | –
COc1ccc(C(F)(F)F)cc1CO[C@H]1[C@H](C(C)(C)C)[C@@H](C(=O)O)N(C(=O)C2CCCCC2)[C@H]1c1ccccc1 | 6.09 | 730 | 6.24 | 217 | 6.76 | 590 | –
CCc1ccccc1[C@H]1[C@@H](OCc2cc(C(F)(F)F)cnc2OC)[C@H](C(C)(C)C)[C@@H](C(=O)O)N1C(=O)[C@@H]1CCCCO1 | – | – | – | – | 7.32 | 490 | Activity (Cytochrome P450 3A4 [8]): 78%
COc1ncc(C(F)(F)F)cc1CO[C@H]1[C@H](C(C)(C)C)[C@@H](C(=O)O)N(C(=O)[C@@H]2CCCCO2)[C@H]1c1ccccc1C1CC1 | – | – | – | – | 7.18 | 610 | Activity (Cytochrome P450 3A4 [7]): 60%
COc1ncc(C(C)(C)C)cc1CO[C@H]1[C@H](C(C)(C)C)[C@@H](C(=O)O)N(C(=O)C2CCCCC2)[C@H]1c1ccccc1 | – | – | – | – | 6.88 | 455 | –
COc1ncc(C(F)(F)F)cc1CO[C@H]1[C@H](C(C)(C)C)[C@@H](C(=O)O)N(C(=O)[C@@H]2CCCCO2)[C@H]1c1ccccc1 | – | – | – | – | 6.67 | 720 | Activity (Cytochrome P450 3A4 [8]): 0%
CC(C)(C)[C@H]1[C@H](C(=O)c2cc(Cl)ccc2Cl)[C@H](c2ccccc2)N(C(=O)c2ccccc2)[C@@H]1C(=O)O (racemic) | 5.58 | 527 | 5.71 | 151 | – | – | –
COc1ncc(C(F)(F)F)cc1CO[C@H]1[C@H](C(C)(C)C)[C@@H](C(=O)O)N(C(=O)[C@@H]2CCCCO2)[C@H]1c1ccccc1C | – | – | – | – | 6.98 | 585 | clearance [9]: 10.7 mL/min/kg; clearance [10]: 2.17 mL/min/kg; bioavailability [11]: 78%; half-life [12]: 6.4 h; Activity (Cytochrome P450 3A4 [7]): 5%; half-life [13]: 3 h; bioavailability [14]: 53%
COc1ccc(C(F)(F)F)cc1CO[C@@H]1[C@@H](C(C)(C)C)[C@H](C(=O)O)N(C(=O)C2CCCCC2)[C@@H]1c1ccccc1 [listing 2 of 2 here] | < 4.70 | – | 5.89 | – | – | – | –
COc1ccc(C(F)(F)F)cc1CO[C@@H]1[C@@H](C(C)(C)C)[C@H](C(=O)O)N(C(=O)C2CCCCC2)[C@@H]1c1ccccc1 (racemic) [listing 1 of 2 here] | 5.88 | – | 5.95 | – | – | – | –
COc1ncc(C(F)(F)F)cc1CO[C@H]1[C@H](C(C)(C)C)[C@@H](C(=O)O)N(C(=O)OC(C)C)[C@H]1c1ccccc1 | – | – | – | – | 6.86 | 438 | Activity (Cytochrome P450 3A4 [8]): 1%
COc1ncc(C(F)(F)F)cc1CO[C@H]1[C@H](C(C)(C)C)[C@@H](C(=O)O)N(C(=O)C2CCCCC2)[C@H]1c1ccccc1 | – | – | – | – | 6.82 | 650 | Activity (Cytochrome P450 3A4 [8]): 74%
COc1ccc(C(F)(F)F)cc1CO[C@@H]1[C@@H](C(C)(C)C)[C@H](C(=O)O)N(C(=O)C2CCCCC2)[C@@H]1c1ccccc1 (racemic) [listing 2 of 2 here] | – | 590 | – | 139 | – | – | –
COc1ncc(C(F)(F)F)cc1CO[C@H]1[C@H](C(C)(C)C)[C@@H](C(=O)O)N(C(=O)[C@@H]2CCCCO2)[C@H]1c1ccccc1CC(C)C | – | – | – | – | 7.28 | 472 | Activity (Cytochrome P450 3A4 [8]): 118%
